{"data": "Assay results collected from several papers", "target": "Mitogen-activated protein kinase kinase kinase 7 (MAP3K7, Homo sapiens, UniProt O43318)", "Residues used in one study (O43318 1-606)": "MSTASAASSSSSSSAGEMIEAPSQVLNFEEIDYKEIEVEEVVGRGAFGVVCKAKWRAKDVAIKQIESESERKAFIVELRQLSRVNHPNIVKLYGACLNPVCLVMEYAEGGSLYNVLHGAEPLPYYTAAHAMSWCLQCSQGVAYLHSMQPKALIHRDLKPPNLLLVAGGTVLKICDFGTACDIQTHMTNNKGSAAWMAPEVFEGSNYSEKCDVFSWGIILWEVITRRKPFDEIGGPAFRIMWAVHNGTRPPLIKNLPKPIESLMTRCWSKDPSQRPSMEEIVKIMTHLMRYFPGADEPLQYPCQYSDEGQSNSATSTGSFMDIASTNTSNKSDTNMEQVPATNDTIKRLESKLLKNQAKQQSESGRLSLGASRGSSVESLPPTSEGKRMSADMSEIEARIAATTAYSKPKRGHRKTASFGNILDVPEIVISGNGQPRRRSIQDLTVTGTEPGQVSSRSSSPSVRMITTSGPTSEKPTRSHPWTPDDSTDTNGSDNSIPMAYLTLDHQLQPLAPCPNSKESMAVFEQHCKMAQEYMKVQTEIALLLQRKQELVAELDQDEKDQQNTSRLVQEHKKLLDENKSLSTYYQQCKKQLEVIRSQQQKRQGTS"}
{"Structure (SMILES)": "Cc1cc(NC(=O)c2cccc(S(F)(F)(F)(F)F)c2)cc(-n2ccn3nc(-c4cccnc4)cc23)c1", "assay": "cell-free assay, competition with immobilised ligand", "setting": "1 µM", "remaining binding": "100%"}
{"Structure (SMILES)": "c1cncc(-c2cccc(Nc3nccc(NC4CCCCC4)n3)c2)c1", "assay": "binding, competition with immobilised ligand", "setting": "10 µM", "remaining binding": "19%"}
{"Structure (SMILES)": "F[C@@H]1CCN(c2nccc(-c3cnn4ncccc34)n2)C1", "assay": "binding", "setting": "1 µM", "remaining binding": "100%"}
{"Structure (SMILES)": "NS(=O)(=O)c1cc(NC(=O)Cc2ccccc2)ccc1Oc1cccc(Cl)c1", "assay": "cell-free assay, competition with immobilised ligand", "setting": "1 µM", "remaining binding": "75%"}
{"Structure (SMILES)": "O=C(NCCCN1CCOCC1)c1ccc(Nc2ncc(Cl)c(-c3ccc(Cl)s3)n2)cc1", "assay": "binding, competition with immobilised ligand", "setting": "1 µM", "remaining binding": "4.5%"}
{"Structure (SMILES)": "O=C(NS(=O)(=O)c1ccc(NCC2CCOCC2)c([N+](=O)[O-])c1)c1ccc(N2CCN(Cc3ccc(C(F)(F)F)cc3-c3ccc(Cl)cc3)CC2)cc1Oc1cnc2[nH]ccc2c1", "assay": "cell-free assay, competition with immobilised ligand", "setting": "1 µM", "remaining binding": "100%"}
{"Structure (SMILES)": "COc1cnc(Nc2cccc(S(N)(=O)=O)c2)nc1N1CCN(c2ccccc2)CC1", "assay": "binding, competition with immobilised ligand", "setting": "1 µM", "remaining binding": "85%"}
{"Structure (SMILES)": "CN(C)c1nccc(-c2cnc3ncccn23)n1", "assay": "binding", "setting": "1 µM", "remaining binding": "36%"}
{"Structure (SMILES)": "Cn1nc(C(=O)NCc2ccc(C(=O)O)cc2)cc1-c1ccc2[nH]ccc2c1", "assay": "cell-free assay, competition with immobilised ligand", "setting": "0.1 µM", "remaining binding": "95%"}
{"Structure (SMILES)": "Cc1cnn2ncc(-c3ccnc(N(C)C)n3)c2c1", "assay": "binding", "setting": "1 µM", "remaining binding": "77%"}
{"Structure (SMILES)": "O=C(NCCCN1CCOCC1)c1ccc(Nc2nccc(-c3cc4ccccc4s3)n2)cc1", "assay": "binding, competition with immobilised ligand", "setting": "1 µM", "remaining binding": "31%"}
{"Structure (SMILES)": "CN(C)c1ncc(F)c(-c2cnn3ncccc23)n1", "assay": "binding", "setting": "1 µM", "remaining binding": "98%"}
{"Structure (SMILES)": "CC(C)(O)c1cncc(-c2nc3ccc(F)cc3n2C2CC2)c1", "assay": "cell-free assay, competition with immobilised ligand", "setting": "1 µM", "remaining binding": "100%"}
{"Structure (SMILES)": "O=C(c1ccc(Nc2ncc(Cl)c(-c3ccc(Cl)s3)n2)cc1)N1CCC(N2CCCC2)CC1", "assay": "binding, competition with immobilised ligand", "setting": "1 µM", "remaining binding": "0%"}
{"Structure (SMILES)": "C[C@H]1CCN(c2nccc(-c3cnn4ncccc34)n2)C1", "assay": "binding", "setting": "1 µM", "remaining binding": "71%"}
{"Structure (SMILES)": "O=C(NCc1ncc(C(F)(F)F)cc1Cl)c1ccc2c(c1)C1(CCS(=O)(=O)CC1)[C@H](C1CC1)N2S(=O)(=O)c1ccc(F)cc1", "assay": "cell-free assay, competition with immobilised ligand", "setting": "1 µM", "remaining binding": "80%"}
{"Structure (SMILES)": "O=C(Nc1c[nH]nc1C(=O)NC1CCNCC1)c1cc(F)cc(F)c1", "assay": "binding, competition with immobilised ligand", "setting": "1 µM", "remaining binding": "83%"}
{"Structure (SMILES)": "CC1CCCN1c1nccc(-c2cnn3ncccc23)n1 (stereo not shown)", "assay": "binding", "setting": "1 µM", "remaining binding": "100%"}
{"Structure (SMILES)": "Cc1c(NC(=O)c2cc(C(N)=O)nc3cc(F)ccc23)c(C(F)(F)F)nn1Cc1ccc(C#N)cc1", "assay": "cell-free assay, competition with immobilised ligand", "setting": "1 µM", "remaining binding": "68%"}
{"Structure (SMILES)": "C=CC(=O)N1CCC(C(=O)NCC(=O)N2CCN(c3nc(-c4cnc(N)nc4C(F)F)nc(N4CCOCC4)n3)CC2)CC1", "assay": "binding, competition with immobilised ligand", "setting": "1 µM", "remaining binding": "100%"}
{"Structure (SMILES)": "CN(c1nccc(-c2cnn3ncccc23)n1)C1CC1", "assay": "binding", "setting": "1 µM", "remaining binding": "82%"}
{"Structure (SMILES)": "CCN1CCN(Cc2ccc(C(=O)Nc3ccc(C)c(Oc4ccc5c(c4)CC(=O)N5)c3)cc2C(F)(F)F)CC1", "assay": "binding, competition with immobilised ligand", "setting": "1 µM", "remaining binding": "7.6%"}
